ChEMBL document CHEMBL4689842, “EUbOPEN Chemogenomics Library wave 1” (2021)

Tested on: HEK-293T
Assay: Multiplex assay against HEK293T;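 for Population Tubulin-Different-Phenotype (%): share of the cells with healthy nuclei that show this phenotype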
Type: toxicity, cell-based
Settings: human
Outline: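 At seeding, live cells were stained with Hoechst33342, BioTracker Green Microtubule Cytoskeleton Dye, MitoTracker Red and Annexin V Alexa Fluor 680. After compound addition they were imaged on a CQ1 microscope at 37°C and 5% CO2, and CellPathfinder machine-learning gating sorted them into Hoechst high-intensity objects or normal cells, with normal cells further split into healthy, pyknosed or fragmented nuclei and pyknosed cells into mitotic or apoptotic. Tubulin, mitochondrial-mass and membrane-permeability phenotypes are given as per cents of cells with healthy nuclei.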

[1] = 12 h, 1 µM, compound concentration 1 uM, replicate 1
[2] = 12 h, 1 µM, compound concentration 1 uM, replicate 2
[3] = 12 h, 10 µM, compound concentration 10 uM, replicate 1
[4] = 12 h, 10 µM, compound concentration 10 uM, replicate 2
[5] = 24 h, 1 µM, compound concentration 1 uM, replicate 1
[6] = 24 h, 1 µM, compound concentration 1 uM, replicate 2
[7] = 24 h, 10 µM, compound concentration 10 uM, replicate 1
[8] = 24 h, 10 µM, compound concentration 10 uM, replicate 2
[9] = 48 h, 1 µM, compound concentration 1 uM, replicate 1
[10] = 48 h, 1 µM, compound concentration 1 uM, replicate 2
[11] = 48 h, 10 µM, compound concentration 10 uM, replicate 1
[12] = 48 h, 10 µM, compound concentration 10 uM, replicate 2

SMILES: Cc1ccc(S(=O)(=O)NC2c3ccccc3Oc3ccccc32)cc1
- Population Apoptotic (%) [1]: 46%
- Population Fragmented Nuclei (%) [1]: 11%
- Population Healthy Nuclei (%) [1]: 44%
- Population Hoechst High Intensity Objects (%) [1]: 11%
- Population Membrane Permeable-Phenotype (%) [1]: 2%
- Population Mitochondria Different-Phenotype (%) [1]: 64%
- Population Mitotic Cells (%) [1]: 53%
- Population Normal (%) [1]: 88%
- Population Pyknosed Nuclei (%) [1]: 44%
- Population Tubulin-Different-Phenotype (%) [1]: 27%
- Total Cell Count [1]: 362
- Population Apoptotic (%) [2]: 21%
- Population Fragmented Nuclei (%) [2]: 5%
- Population Healthy Nuclei (%) [2]: 49%
- Population Hoechst High Intensity Objects (%) [2]: 2%
- Population Membrane Permeable-Phenotype (%) [2]: 17%
- Population Mitochondria Different-Phenotype (%) [2]: 9%
- Population Mitotic Cells (%) [2]: 78%
- Population Normal (%) [2]: 97%
- Population Pyknosed Nuclei (%) [2]: 45%
- Population Tubulin-Different-Phenotype (%) [2]: 22%
- Total Cell Count [2]: 179
- Population Apoptotic (%) [3]: 59%
- Population Fragmented Nuclei (%) [3]: 32%
- Population Healthy Nuclei (%) [3]: 37%
- Population Hoechst High Intensity Objects (%) [3]: 11%
- Population Membrane Permeable-Phenotype (%) [3]: 3%
- Population Mitochondria Different-Phenotype (%) [3]: 86%
- Population Mitotic Cells (%) [3]: 40%
- Population Normal (%) [3]: 88%
- Population Pyknosed Nuclei (%) [3]: 30%
- Population Tubulin-Different-Phenotype (%) [3]: 74%
- Total Cell Count [3]: 398
- Population Apoptotic (%) [4]: 16%
- Population Fragmented Nuclei (%) [4]: 33%
- Population Healthy Nuclei (%) [4]: 34%
- Population Hoechst High Intensity Objects (%) [4]: 5%
- Population Membrane Permeable-Phenotype (%) [4]: 12%
- Population Mitochondria Different-Phenotype (%) [4]: 33%
- Population Mitotic Cells (%) [4]: 83%
- Population Normal (%) [4]: 94%
- Population Pyknosed Nuclei (%) [4]: 31%
- Population Tubulin-Different-Phenotype (%) [4]: 49%
- Total Cell Count [4]: 307
- Population Apoptotic (%) [5]: 41%
- Population Fragmented Nuclei (%) [5]: 10%
- Population Healthy Nuclei (%) [5]: 47%
- Population Hoechst High Intensity Objects (%) [5]: 13%
- Population Membrane Permeable-Phenotype (%) [5]: 4%
- Population Mitochondria Different-Phenotype (%) [5]: 55%
- Population Mitotic Cells (%) [5]: 58%
- Population Normal (%) [5]: 86%
- Population Pyknosed Nuclei (%) [5]: 41%
- Population Tubulin-Different-Phenotype (%) [5]: 41%
- Total Cell Count [5]: 392
- Population Apoptotic (%) [6]: 22%
- Population Fragmented Nuclei (%) [6]: 8%
- Population Healthy Nuclei (%) [6]: 55%
- Population Hoechst High Intensity Objects (%) [6]: 1%
- Population Membrane Permeable-Phenotype (%) [6]: 23%
- Population Mitochondria Different-Phenotype (%) [6]: 12%
- Population Mitotic Cells (%) [6]: 77%
- Population Normal (%) [6]: 98%
- Population Pyknosed Nuclei (%) [6]: 36%
- Population Tubulin-Different-Phenotype (%) [6]: 29%
- Total Cell Count [6]: 239
- Population Apoptotic (%) [7]: 55%
- Population Fragmented Nuclei (%) [7]: 13%
- Population Healthy Nuclei (%) [7]: 55%
- Population Hoechst High Intensity Objects (%) [7]: 10%
- Population Membrane Permeable-Phenotype (%) [7]: 7%
- Population Mitochondria Different-Phenotype (%) [7]: 68%
- Population Mitotic Cells (%) [7]: 45%
- Population Normal (%) [7]: 89%
- Population Pyknosed Nuclei (%) [7]: 30%
- Population Tubulin-Different-Phenotype (%) [7]: 55%
- Total Cell Count [7]: 362
- Population Apoptotic (%) [8]: 17%
- Population Fragmented Nuclei (%) [8]: 11%
- Population Healthy Nuclei (%) [8]: 52%
- Population Hoechst High Intensity Objects (%) [8]: 3%
- Population Membrane Permeable-Phenotype (%) [8]: 9%
- Population Mitochondria Different-Phenotype (%) [8]: 31%
- Population Mitotic Cells (%) [8]: 82%
- Population Normal (%) [8]: 96%
- Population Pyknosed Nuclei (%) [8]: 36%
- Population Tubulin-Different-Phenotype (%) [8]: 47%
- Total Cell Count [8]: 283
- Population Apoptotic (%) [9]: 34%
- Population Fragmented Nuclei (%) [9]: 18%
- Population Healthy Nuclei (%) [9]: 46%
- Population Hoechst High Intensity Objects (%) [9]: 12%
- Population Membrane Permeable-Phenotype (%) [9]: 2%
- Population Mitochondria Different-Phenotype (%) [9]: 26%
- Population Mitotic Cells (%) [9]: 65%
- Population Normal (%) [9]: 87%
- Population Pyknosed Nuclei (%) [9]: 35%
- Population Tubulin-Different-Phenotype (%) [9]: 28%
- Total Cell Count [9]: 465
- Population Apoptotic (%) [10]: 13%
- Population Fragmented Nuclei (%) [10]: 8%
- Population Healthy Nuclei (%) [10]: 78%
- Population Hoechst High Intensity Objects (%) [10]: 3%
- Population Membrane Permeable-Phenotype (%) [10]: 11%
- Population Mitochondria Different-Phenotype (%) [10]: 3%
- Population Mitotic Cells (%) [10]: 86%
- Population Normal (%) [10]: 96%
- Population Pyknosed Nuclei (%) [10]: 12%
- Total Cell Count [10]: 466
- Population Apoptotic (%) [11]: 36%
- Population Fragmented Nuclei (%) [11]: 13%
- Population Healthy Nuclei (%) [11]: 66%
- Population Hoechst High Intensity Objects (%) [11]: 8%
- Population Membrane Permeable-Phenotype (%) [11]: 2%
- Population Mitochondria Different-Phenotype (%) [11]: 27%
- Population Mitotic Cells (%) [11]: 63%
- Population Normal (%) [11]: 91%
- Population Pyknosed Nuclei (%) [11]: 20%
- Population Tubulin-Different-Phenotype (%) [11]: 38%
- Total Cell Count [11]: 453
- Population Apoptotic (%) [12]: 12%
- Population Fragmented Nuclei (%) [12]: 4%
- Population Healthy Nuclei (%) [12]: 73%
- Population Hoechst High Intensity Objects (%) [12]: 2%
- Population Membrane Permeable-Phenotype (%) [12]: 6%
- Population Mitochondria Different-Phenotype (%) [12]: 20%
- Population Mitotic Cells (%) [12]: 87%
- Population Normal (%) [12]: 97%
- Population Pyknosed Nuclei (%) [12]: 22%
- Population Tubulin-Different-Phenotype (%) [12]: 45%
- Total Cell Count [12]: 374
